Results reported in PubChem BioAssay.
Values without a mark were called inactive. Records with an inconclusive call do not appear. The source made the active and inactive calls.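 The calls were made as follows, unless noted: active = growth inhibition above 25% in both replicates, a cutoff set 3 SD above the mean; inconclusive = above 25% in only one replicate; inactive = the rest.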

Assays:
[1] = S. cerevisiae growth inhibition in permissive medium (OD615), pilot counter-assay for S. cerevisiae lifespan shortening project, permissive growth control (AID 705); details: OD615, 24 h, at 10 µM, active compounds read high
Method in brief: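 System: S. cerevisiae with engineered DeaD lifespan system / Measured by: absorbance (optical density) at 615 nm / Read-out: reduction in yeast growth (OD615) / Times: 4 h cell pre-growth, 24 h exposure at 30 °C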

[2] = S. cerevisiae growth inhibition in restrictive medium, OD615, pilot screen, restrictive growth control, yeast lifespan reduction project (AID 706;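 active = growth inhibition above a set limit, 3 SD over mean compound inhibition, in both replicates, cut at about 43% in these data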;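 also: modified DeaD lifespan yeast strain shifted to restrictive glucose medium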); details: OD615, 48 h, at 10 µM, active compounds read high
Method in brief: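 System: Engineered S. cerevisiae DeaD strain | Buffer or medium: Glucose-based CSMM-D restrictive medium | Schedule: 4 h pre-incubation, 48 h exposure at 30 °C | Technique: Optical density at 615 nm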

[3] = doxorubicin toxicity protection in MRP-1 cells – H69AR cells, CellTiter-Glo, duplicate, MRP-1 activator project, pilot screen (AID 807;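 active = viability increase at or above a cutoff of the median across tested compounds plus 3 SD, cut at about 8.5% in these data, passing the limit was not always enough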;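 also: compound pretreatment 18-22 h then 72 h combined with doxorubicin; 0% = doxorubicin alone and 100% = vehicle without doxorubicin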); details: H69AR viability with doxorubicin, CellTiter-Glo luminescence; at 10 µM; active compounds read high
[4] = viability of HCT116 without oncogenic beta-catenin – human colon tumor cells, pilot screen (AID 823;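 active = cell viability at or below a set limit in both duplicate runs, the limit being the all-compound median minus 4 SD, cut at about 23% in these data, passing the limit was not always enough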;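 also: 0% = wells killed by 20 µM Hyamine and 100% = untreated DMSO cell wells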); details: HCT116 beta-catenin knockout viability, CellTiter-Glo, 60 h; at 10 µM; active compounds read low
[5] = viability of PTEN-null HCT116 cells – cell-based, HCT116 clonal line, CellTiter-Glo, pilot screen (AID 824;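 active = viability at or below 27.92% in each of two runs, the all-compound median minus 4 SD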;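 also: 0% = 20 µM Hyamine control and 100% = vehicle cell control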); details: HCT116 PTEN-deleted viability, 60 h, at 10 µM, active compounds read low
[6] = RAM pathway blockade in budding yeast – dse1pr::URA3 reporter, 5-FOA selection, pilot screen (AID 869;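 active = inhibition over a set limit, the all-compound mean plus 3 SD, in both replicate runs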;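 also: 0% = DMSO wells with no growth and 100% = 10 µM 1-NA-PP1 with full growth; RAM network block rescues cells from 5-FOA so hits raise OD615 growth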); details: S. cerevisiae dse1pr::URA3 5-FOA growth, OD615, 2 d; at 10 µM; active compounds read high; strain carries analog-sensitive mutant Cbk1 kinase
[7] = RAM signaling pathway blockade in yeast – S. cerevisiae, Pdr1DBD-CYC8 efflux-inhibited sensitized strain, primary screen (AID 1298;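 active = RAM network inhibition above 8.4% in each of two replicates, 3 SD over the compound average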;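 also: 0% = DMSO untreated cells without growth and 100% = 10 µM 1-NA-PP1 full growth; higher means more yeast growth rescued from 5-FOA killing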); details: S. cerevisiae cbk1-as DSE1-URA3 strain, 5-FOA growth OD615, 2 d; at 50 µM; active compounds read high

| Compound | growth inhibition [1] | growth inhibition [2] | viability increase [3] | viability [4] | viability [5] | inhibition [6] | RAM network inhibition [7] |
| --- | --- | --- | --- | --- | --- | --- | --- |
| CCC(C)Sc1nc2c(cnn2-c2ccc(C)c(C)c2)c(=O)[nH]1 (configuration not stated) | -5.49% | 1.98% | -3.4% | 73% | 75.9% | 3.72% | -0.06% |
| Cc1cc(-c2ccco2)n(CC(=O)NCCN(C)C)n1 | -3.33% | 1.02% | -0.48% | 98.8% | 94.5% | 2.31% | 0.37% |
| CC(=O)NCC(=O)NC1(C(=O)NC2CCCC2)CCCCC1 | -1.73% | -24.5% | -0.35% | 97.8% | 99.6% | 4.11% | 2.03% |
| O=c1c(N2CCOCC2)nsnc1N1CCOCC1 | 8.28% | -6.26% | -1.68% | 106% | 95.8% | 0.59% | -2% |
| COC(=O)c1ccc(NC(=O)Cn2nc(SC)n(N)c2=S)cc1 | -11.2% | -14.1% | -0.99% | 98% | 99.3% | 1.85% | 7.07% |
| O=C(C1CCN(c2ncnc3c2sc2cccc(F)c23)CC1)N1CCOCC1 | 0.06% | 2.17% | -6.73% | 77.2% | 76.8% | 3.08% | 1.81% |
| COC(=O)c1c(NC(=O)CCCC(=O)O)sc(C)c1C | -6.98% | 3.54% | -3.07% | 91.8% | 87.9% | 0.305% | 3.63% |
| CCOC1OC2C(CO)OC(n3cnc4c(N)ncnc43)C2O1 (configuration not stated) | 6.12% | 10.6% | 0.13% | 95.1% | 96.6% | 1.5% | 1.28% |
| Cc1ccc(CCN2CC(C(=O)NCCCN3CCN(C)CC3)CC2=O)cc1 (configuration not stated) | 1.07% | -3.19% | -2.38% | 75.9% | 92.8% | -0.675% | 1.23% |
| Cc1cccc(NC(=O)COc2ccc(Br)cc2C)n1 | -4.42% | 1.1% | 1.07% | 92.9% | 90.5% | 0.655% | 5.6% |
| CCC(C)NC(=O)C1CCN(C(=O)c2ccccc2)CC1 (configuration not stated) | -3.49% | -5.37% | 0.74% | 102% | 98.2% | 1.18% | 1.87% |
| O=c1cnn(-c2ccccc2)c(-c2ccccc2)c1 | -15.7% | -5.25% | -6.23% | 31.1% | 24% (active) | 2.04% | 1.25% |
| Cc1ccc(O)c(C(=O)c2cnn(C(=O)Cc3csc(C)n3)c2)c1 | -1.97% | 1.6% | -0.48% | 98.9% | 88.3% | -0.5% | -1.67% |
| CCN1CCCC1CNC(=O)c1cc2c(-c3ccc(Cl)cc3)nn(C)c2s1 (configuration not stated) | -7.45% | 10.1% | -8.33% | 2.03% (active) | 2.04% (active) | 1.31% | 8.33% |
| COc1ccc(CC(=O)N2CCN=C2SC)cc1 | 3.24% | -0.34% | 1.06% | 99.3% | 103% | 1.54% | 0.48% |
| CC1Oc2ccccc2C=C1C1/C(=C(/O)c2ccccc2)C(=O)C(=O)N1CCCN(C)C (configuration not stated) | -3.27% | 2.81% | -2.78% | 95.6% | 97% | -0.25% | 0.77% |
| O=S(=O)(NC1c2cccc3cccc(c23)C1N1CCNCC1)c1ccccc1 (configuration not stated) | -10.4% | -14.2% | -5.27% | 68% | 74.8% | 1.62% | 2.72% |
| COc1ccccc1CNC(=O)c1nnc(Cc2ccc(Cl)cc2)o1 | -9.86% | 15.4% | 2.29% | 103% | 99.8% | 1.81% | 1.15% |

| Compound | growth inhibition [1] | growth inhibition [2] | viability increase [3] | viability [4] | viability [5] | inhibition [6] | RAM network inhibition [7] |
| --- | --- | --- | --- | --- | --- | --- | --- |
| CCC(C)NC(=O)CCS(=O)(=O)c1ccc2c(c1)n(C)c(=O)c(=O)n2C (configuration not stated) | -2.86% | 4.93% | -0.01% | 103% | 99.1% | 3% | 3.76% |
| CCCCCCSc1nc2c(c(=O)[nH]c(=O)n2C)n1C | -0.55% | 22.7% | -4.63% | 82% | 90.3% | 0.395% | 1.1% |
| COc1ccccc1N1CCN(C(=O)C2CCN(S(=O)(=O)c3ccccc3)CC2)CC1 | -0.075% | 2.96% | -1.42% | 92.6% | 95.6% | 1.07% | 5.76% |
| Cc1nc(N2CCN(C(=O)c3ccco3)CC2)c2c3c(sc2n1)CCC3 | -10.5% | 5.55% | -1.12% | 79.8% | 83% | 1.16% | 5% |
| CC(=O)c1ccc(NC(=O)CSc2nnc(Cn3c(=O)sc4ccccc43)n2C)cc1 | -0.18% | 14.4% | -1.49% | 100% | 101% | 0.83% | 3.42% |
| CCOC(=O)C1CCN(C(=O)Cn2cc3c(n2)CCC(C)C3)CC1 (configuration not stated) | -5.55% | -0.07% | 0.98% | 97.6% | 95.6% | 1.87% | 1.77% |
| CCCCNC(=O)CC1Nc2ccccc2NC1=O (configuration not stated) | 5.04% | 4.59% | -2.91% | 113% | 93% | 0.83% | 5.83% |
| CCOC(=O)CC(=O)Nc1ccc(C(=O)OCC)cc1 | 4.17% | 7.02% | 1.09% | 101% | 105% | 1.54% | 4.84% |
| CCCC(=O)c1c(NC)cc(C)oc1=O | -7.03% | 4.71% | -0.53% | 97.2% | 92.2% | 0.62% | 3.99% |
| CCOC(=O)c1ccc2c(c1)NC(=O)C(N1CCN(c3ccc(OC)cc3)CC1)S2 (configuration not stated) | 0.455% | -5.2% | -7.1% | 74.6% | 51.8% | 4.31% | 6.45% |
| Cc1nc2c3ccccc3n(CC#N)c(=O)n2n1 | -11.8% | -5.63% | -3.78% | 99.9% | 95.8% | 2.66% | 0.21% |
| CN(CCO)c1ncnc2nc[nH]c12 | -10.4% | -7.77% | 0.3% | 104% | 93.2% | 1.36% | 1.71% |
| COc1ccc(-c2nnc(SCC(=O)N3CCN(c4ccccc4)CC3)o2)cc1OC | -7.28% | 7.65% | -6.37% | 73.7% | 90% | 1.64% | 1.67% |
| CC(C)c1nc2cc3ccccc3cc2[nH]1 | -5.02% | -20.5% | -3.6% | 73.5% | 81.8% | 0.18% | 7.45% |
| CC(=O)OCCn1c(=O)c2cc3c(=O)n(CCOC(C)=O)c(=O)c3cc2c1=O | -7.22% | -6.18% | -0.09% | 101% | 98.3% | 1.84% | 1.25% |
| COc1ccccc1NC(=O)CCNC(=O)Cn1ccc2ccccc2c1=O | -12.7% | -11.8% | -1.84% | 96.6% | 93.3% | 0.74% | 3.6% |
| Brc1ccc(-c2nc(-c3ccccn3)no2)o1 | 0.205% | 13% | -4.55% | 73.8% | 67.5% | 2.41% | 2.05% |
| Cc1nnc(-c2ccccc2)c[n+]1[O-] | -6.06% | -14.7% | -2.16% | 101% | 95.2% | 0.98% | 0.63% |
